Measured values taken from ChEMBL document CHEMBL1131421, “Tetrahydro-isoquinoline-based factor Xa inhibitors” (J Med Chem, 1998).

Assays:
Coagulation factor X = Coagulation factor X (Homo sapiens, UniProt P00742); assay: The inhibition constant against human Coagulation factor X
[1] = The Anti-coagulant activity was tested by measuring activated partial thromboplastin time (aPTT); type: functional
Summary of the method: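 Human citrated plasma (blood 9:1 with 0.11 mol/L sodium citrate, spun 3000 rpm 10 min, RT, used within 8 h) plus aPTT reagent and compound in DMSO (DMSO-only control), 3 min at 37 °C in a coagulometer; clotting time recorded at 1000, 200, 100, 10, 1 μM in plasma. ED200 (aPTT-doubling concentration) from nonlinear fit of y = a + b·x^c; quadruplicate determinations.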

Prothrombin [2] = biological target: T1, Prothrombin (Homo sapiens, UniProt P00734); assay: The Anti-coagulant activity was tested by measuring thrombin clotting time (TT); type: functional
Summary of the method: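 Thrombin clotting time in human citrated plasma (blood 9:1 with 0.11 mol/L citrate, spun 3000 rpm 10 min, stored RT ≤8 h); plasma with compound in DMSO or DMSO control incubated 2 min at 37 °C in coagulometer. Clotting measured at 500, 100, 50, 5, 0.5 μM in plasma; doubling concentration (ED200) obtained by nonlinear regression of y = a + b·x^c.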

Prothrombin [3] = biological target: T1, Prothrombin; assay: The inhibition constant against human thrombin
Trypsin = Trypsin (Homo sapiens, UniProt P07477+P07478+P35030); assay: The inhibition constant against human trypsin; type: protein assay
Plasminogen = Plasminogen (Homo sapiens, UniProt P00747); assay: The inhibition constant against human plasmin
Chain of Plasminogen (P00747 97-580 limits assumed): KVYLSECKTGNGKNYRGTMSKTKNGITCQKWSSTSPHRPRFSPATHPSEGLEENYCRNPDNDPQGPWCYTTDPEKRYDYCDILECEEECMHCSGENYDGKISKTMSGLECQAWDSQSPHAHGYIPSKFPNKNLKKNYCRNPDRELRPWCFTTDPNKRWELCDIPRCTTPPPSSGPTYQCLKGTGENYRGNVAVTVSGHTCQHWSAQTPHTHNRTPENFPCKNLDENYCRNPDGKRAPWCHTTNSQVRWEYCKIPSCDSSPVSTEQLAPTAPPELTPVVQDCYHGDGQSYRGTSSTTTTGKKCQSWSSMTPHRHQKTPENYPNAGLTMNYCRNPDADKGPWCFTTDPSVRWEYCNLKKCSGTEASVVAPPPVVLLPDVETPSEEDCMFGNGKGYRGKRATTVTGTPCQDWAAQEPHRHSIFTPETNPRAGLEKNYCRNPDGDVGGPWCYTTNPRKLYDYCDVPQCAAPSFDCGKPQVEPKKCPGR
Chain of Plasminogen (P00747 581-810 limits assumed): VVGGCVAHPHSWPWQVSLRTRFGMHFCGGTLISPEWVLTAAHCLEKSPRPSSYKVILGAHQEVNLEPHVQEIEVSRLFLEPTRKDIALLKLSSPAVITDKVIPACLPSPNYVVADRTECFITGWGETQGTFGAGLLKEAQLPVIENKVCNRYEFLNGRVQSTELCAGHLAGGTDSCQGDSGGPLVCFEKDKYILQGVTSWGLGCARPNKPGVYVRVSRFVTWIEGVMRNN

Chain of Coagulation factor X (P00742 41-179 limits assumed): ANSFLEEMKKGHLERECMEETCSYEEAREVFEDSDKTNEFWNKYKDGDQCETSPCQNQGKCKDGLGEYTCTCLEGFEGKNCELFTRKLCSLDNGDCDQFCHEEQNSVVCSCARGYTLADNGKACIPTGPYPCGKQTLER
Chain of Coagulation factor X (P00742 235-488 limits assumed): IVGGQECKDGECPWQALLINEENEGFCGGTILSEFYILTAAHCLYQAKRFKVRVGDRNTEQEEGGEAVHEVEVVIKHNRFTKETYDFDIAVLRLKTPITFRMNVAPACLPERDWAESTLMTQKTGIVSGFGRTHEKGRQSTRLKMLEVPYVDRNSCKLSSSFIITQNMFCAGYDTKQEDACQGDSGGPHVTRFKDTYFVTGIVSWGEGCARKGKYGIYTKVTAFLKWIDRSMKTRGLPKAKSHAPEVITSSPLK

Structure (SMILES) | Ki (Coagulation factor X) [µM] | ED200 (Prothrombin [2]) [µM] | Ki (Prothrombin [3]) [µM] | Ki (Trypsin) [µM] | Ki (Plasminogen) [µM] | ED200 [1] [µM]
C=CCN1CC[C@H](Oc2ccc(C(Oc3ccc4c(c3)CN(C(=N)N)CC4)C(=O)OCC)cc2)C1 (stereo partly drawn) | 1 | 240 | > 100 | 10 | 50 | 27
CC(=N)N1CC[C@H](Oc2ccc([C@H](Cc3ccc4ccc(C(=N)N)cc4c3)C(=O)O)cc2)C1.Cl [DX-9065A HYDROCHLORIDE HYDRATE] |  |  |  | 2 | 11 | 
CCOC(=O)C(Oc1ccc2c(c1)CN(C(=N)N)CC2)c1ccc(O[C@H]2CCN(C(=N)N)C2)cc1 (stereo partly drawn) | 0.2 | 300 | 13 | 2 | 45 | 10
CCOC(=O)C(Oc1ccc2c(c1)CN(C(=N)N)CC2)c1ccc(O[C@H]2CCN(C3=CC(=O)CC(C)(C)C3)C2)cc1 (stereo partly drawn) | 0.2 | 90 | > 100 | 10 | 50 | 24
CC1(C)CC(=O)C=C(N2CC[C@H](Oc3ccc(C(Oc4ccc5c(c4)CN(C(=N)N)CC5)C(=O)O)cc3)C2)C1 (stereo partly drawn) | 0.2 | > 500 | > 100 | 10 | 50 | 200
CCOC(=O)C(Oc1ccc2c(c1)CN(C(=N)N)CC2)c1ccc(OC2CCOCC2)cc1 (stereo not drawn) | 2 | 500 | 8 | 3 | 26 | 250
N=C(N)N1CCc2ccc(OC(C(=O)O)c3ccc(O[C@H]4CCNC4)cc3)cc2C1 (stereo partly drawn) | 1 | > 500 | > 100 | 10 | 10 | 50
C=CCOC(=O)N1CC[C@H](Oc2ccc(C(Oc3ccc4c(c3)CN(C(=N)N)CC4)C(=O)OCC)cc2)C1 (stereo partly drawn) | 0.2 | 500 | > 100 | 9 | 10 | 200
CCOC(=O)C(Oc1ccc2c(c1)CN(C(=N)N)CC2)c1ccc(O[C@H]2CCNC2)cc1 (stereo partly drawn) | 0.4 | 140 | > 100 | 6 | 40 | 26
CCOC(=O)C(Oc1ccc2c(c1)CN(C(=N)N)CC2)c1ccc(OC2CCNCC2)cc1 (stereo not drawn) | 2 | 71 | 16 | 3 | 25 | 26

The next lines start with results.

Ki (Coagulation factor X) [µM] | ED200 (Prothrombin [2]) [µM] | Ki (Prothrombin [3]) [µM] | Ki (Trypsin) [µM] | Ki (Plasminogen) [µM] | Structure (SMILES) | ED200 [1] [µM]
0.03 | 53 | 15 | 0.4 | 25 | CCOC(=O)C(Oc1ccc2c(c1)CN(C(=N)N)CC2)c1ccc(OC2CCN(C(C)=N)CC2)cc1 (stereo not drawn) | 3
0.028 | 54 | 8 | 0.2 | 25 | CCOC(=O)C(Oc1ccc2c(c1)CN(C(=N)N)CC2)c1ccc(OC2CCN(C(=N)N)CC2)cc1 (stereo not drawn) | 3
0.044 | > 500 | > 100 | 0.2 | 44 | N=C(N)N1CCC(Oc2ccc(C(Oc3ccc4c(c3)CN(C(=N)N)CC4)C(=O)O)cc2)CC1 (stereo not drawn) | 9
3 | > 500 | > 100 | 12 | 25 | N=C(N)N1CCc2ccc(OC(C(=O)O)c3ccc(OC4CCOCC4)cc3)cc2C1 (stereo not drawn) | > 500
0.055 | > 500 | > 100 | 2 | 52 | CC(=N)N1CCC(Oc2ccc(C(Oc3ccc4c(c3)CN(C(=N)N)CC4)C(=O)O)cc2)CC1 (stereo not drawn) | 11
0.08 | > 500 | > 100 | 10 |  | CC(=N)N1CC[C@H](Oc2ccc(C(Oc3ccc4c(c3)CN(C(=N)N)CC4)C(=O)O)cc2)C1 (stereo partly drawn) | 30
0.2 | > 500 | > 100 | 1 |  | N=C(N)N1CCc2ccc(OC(C(=O)O)c3ccc(O[C@H]4CCN(C(=N)N)C4)cc3)cc2C1 (stereo partly drawn) | 40
0.026 | > 500 | > 100 | 0.2 |  | COc1ccc(C(=N)N2CCC(Oc3ccc(C(Oc4ccc5c(c4)CN(C(=N)N)CC5)C(=O)O)cc3)CC2)cc1 (stereo not drawn) | 7
3 | > 500 | 4 |  | 14 | C=CCOC(=O)N1CCC(Oc2ccc(C(Oc3ccc4c(c3)CN(C(=N)N)CC4)C(=O)OCC)cc2)CC1 (stereo not drawn) | 260
0.021 | 32 | 5 | 0.2 |  | CCOC(=O)C(Oc1ccc2c(c1)CN(C(=N)N)CC2)c1ccc(OC2CCN(C(=N)c3ccc(OC)cc3)CC2)cc1 (stereo not drawn) | 6
0.03 | 70 | 20 | 0.08 |  | CCOC(=O)C(Oc1ccc2c(c1)CN(C(=N)N)CC2)c1ccc(OC2CCN(C(=N)CC)CC2)cc1 (stereo not drawn) | 10
2 | > 500 | > 100 | 6 | 25 | N=C(N)N1CCc2ccc(OC(C(=O)O)c3ccc(OC4CCNCC4)cc3)cc2C1 (stereo not drawn) | 190
0.1 | 100 | > 100 | 2 |  | CCOC(=O)C(Oc1ccc2c(c1)CN(C(=N)N)CC2)c1ccc(O[C@H]2CCN(C(C)=N)C2)cc1 (stereo partly drawn) | 10
3 | 200 | > 100 | 10 | 10 | CCOC(=O)C(Oc1ccc2c(c1)CN(C(=N)N)CC2)c1ccc(OC2CCN(C(C)=O)CC2)cc1 (stereo not drawn) | 100
0.4 | > 500 | > 100 | 5 |  | CC(=O)N1CCC(Oc2ccc(C(Oc3ccc4c(c3)CN(C(=N)N)CC4)C(=O)O)cc2)CC1 (stereo not drawn) | 150
